Blank lines part the entries; values can stand above or below the compound they belong to.
Tests used:
Mus musculus [1] = test: Compound was tested for anticonvulsant activity in maximal electroshock seizure(MES) test after 30 min upon intraperitoneal administration to mice at a dose of 114 mg/kg; Animals protected / Animals tested = 3/10; assay type: functional
Outline: (§1)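 Male OF1 mice (15-25 g), free access to water only during testing. Compound given ip and maximal electroshock applied at 30 min or 3 h. Typically 8-10 mice per compound, dose and time point. Screening at initial 0.4 mmol/kg, scored as protected/tested.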

Mus musculus [2] = test: Compound was tested for anticonvulsant activity in maximal electroshock seizure(MES) test after 3 hours upon intraperitoneal administration to mice at a dose of 114 mg/kg; Animals protected / Animals tested = 4/8; assay type: functional; outline: as §1
[3] = Lipophilicity value was evaluated; assay type: physicochemical; details: RP-HPLC
Outline: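 Lipophilicity by RP-HPLC on a C18 column at 1.0 mL/min. Mobile phases were 10-50% […] with 50-90% 0.01 M phosphate buffer pH 7.4. Triplicate runs per eluent. log k_o extrapolated from at least four eluent compositions. ClogP also calculated.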

Mus musculus [4] = test: Compound was tested for anticonvulsant activity in maximal electroshock seizure(MES) test after 3 hours upon intraperitoneal administration to mice; assay type: functional; details: ip; outline: as §1
Mus musculus [5] = test: Compound was tested for anticonvulsant activity in maximal electroshock seizure(MES) test after 30 min upon intraperitoneal administration to mice; assay type: functional; details: ip, 0.5 h; outline: as §1
Mus musculus [6] = test: The average latency on the onset of the seizures compared to the controls after 30 min in the strychnine test in mice at a dose of 209 mg/kg; assay type: functional
Outline: (§2)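 Male NMRI mice (18-25 g). Compound in DMSO given ip at 2 mL/kg. Strychnine chlorhydrate in saline (1.2 mg/mL, 1 mL/kg) given sc 30 min or 3 h later, with 30 min observation. Seizure onset latency expressed as % of the mean control latency (mean ± SD, n = 8-10).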

Mus musculus [7] = test: The average latency on the onset of the seizures compared to the controls after 3 hr in the strychnine test in mice at a dose of 209 mg/kg; assay type: functional; outline: as §2
Mus musculus [8] = test: Compound was tested for anticonvulsant activity in maximal electroshock seizure(MES) test after 30 min upon intraperitoneal administration to mice at a dose of 84 mg/kg; Animals protected / Animals tested = 2/8; assay type: functional; outline: as §1
Mus musculus [9] = test: Percent of the tonic seizures after 30 min in the 3-mercaptopropionic acid test in mice at a dose of 209 mg/kg, ip; assay type: functional; details: route intraperitoneal
Outline: (§3)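 Male NMRI mice (18-25 g). Compound in DMSO given ip at 2 mL/kg. 3-Mercaptopropionic acid 40 mg/kg ip in saline given 30 min or 3 h later. Tonic seizures recorded and expressed as % of animals.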

Mus musculus [10] = test: Percent of the tonic seizures after 30 min in the 3-mercaptopropionic acid test in mice at a dose of 418 mg/kg, ip; assay type: functional; details: route intraperitoneal; outline: as §3
Mus musculus [11] = test: Percent of the tonic seizures after 3h in the 3-mercaptopropionic acid test in mice at a dose of 209 mg/kg, ip; assay type: functional; details: route intraperitoneal; outline: as §3
Mus musculus [12] = test: Percent of the tonic seizures after 3h in the 3-mercaptopropionic acid test in mice at a dose of 418mg/kg, ip; assay type: functional; outline: as §3
Mus musculus [13] = test: The average latency on the onset of the seizures compared to the controls after 30 min in the strychnine test in mice at a dose of 220 mg/kg; assay type: functional; outline: as §2
Mus musculus [14] = test: The average latency on the onset of the seizures compared to the controls after 3h in the strychnine test in mice at a dose of 220 mg/kg; assay type: functional; outline: as §2
Mus musculus [15] = test: Compound was tested for anticonvulsant activity in maximal electroshock seizure(MES) test after 3 hours upon intraperitoneal administration to mice at a dose of 750 mg/kg; assay type: functional; details: ip; outline: as §1
Mus musculus [16] = test: Compound was tested for anticonvulsant activity in maximal electroshock seizure(MES) test after 30 min upon intraperitoneal administration to mice at a dose of 89 mg/kg; Animals protected / Animals tested = 2/8; assay type: functional; outline: as §1
Mus musculus [17] = test: Compound was tested for anticonvulsant activity in maximal electroshock seizure(MES) test after 3 hours upon intraperitoneal administration to mice at a dose of 106 mg/kg; Animals protected / Animals tested = 4/8; assay type: functional; outline: as §1
Mus musculus [18] = test: Compound was tested for anticonvulsant activity in maximal electroshock seizure(MES) test after 3 hours upon intraperitoneal administration to mice at a dose of 116 mg/kg; Animals protected / Animals tested = 3/8; assay type: functional; outline: as §1
Mus musculus [19] = test: Ratio of the animals protected to animals tested after 30 min. in the MES test after intraperitoneal administration to mice at a dose of 150 mg/kg; Animals protected / Animals tested = 2/10; assay type: functional; outline: as §1
Mus musculus [20] = test: Ratio of the animals protected to animals tested after 3h in the MES test after intraperitoneal administration to mice at a dose of 150 mg/kg; Animals protected / Animals tested = 3/8; assay type: functional; outline: as §1
Mus musculus [21] = test: Compound was tested for anticonvulsant activity in maximal electroshock seizure(MES) test after 3 hours upon intraperitoneal administration to mice at a dose of 120 mg/kg; Animals protected / Animals tested = 6/9; assay type: functional; outline: as §1
Mus musculus [22] = test: Compound was tested for anticonvulsant activity in maximal electroshock seizure(MES) test after 30 min upon intraperitoneal administration to mice at a dose of 120 mg/kg; Animals protected / Animals tested = 4/10; assay type: functional; outline: as §1
Mus musculus [23] = test: Ratio of the animals protected to animals tested after 30 min. in the MES test after intraperitoneal administration to mice at a dose of 150 mg/kg; Animals protected / Animals tested = 1/8; assay type: functional; outline: as §1
Mus musculus [24] = test: Ratio of the animals protected to animals tested after 3h in the MES test after intraperitoneal administration to mice at a dose of 150 mg/kg; Animals protected / Animals tested = 5/10; assay type: functional; outline: as §1
Mus musculus [25] = test: Compound was tested for anticonvulsant activity in maximal electroshock seizure(MES) test after 30 min upon intraperitoneal administration to mice at a dose of 120 mg/kg; Animals protected / Animals tested = 0/8; assay type: functional; outline: as §1
Mus musculus [26] = test: Compound was tested for anticonvulsant activity in maximal electroshock seizure(MES) test after 30 min upon intraperitoneal administration to mice at a dose of 89 mg/kg; Animals protected / Animals tested = 3/8; assay type: functional; outline: as §1
Mus musculus [27] = test: Compound was tested for anticonvulsant activity in maximal electroshock seizure(MES) test after 3 hours upon intraperitoneal administration to mice at a dose of 89 mg/kg; Animals protected / Animals tested = 4/10; assay type: functional; outline: as §1
Mus musculus [28] = test: Compound was tested for anticonvulsant activity in maximal electroshock seizure(MES) test after 30 min upon intraperitoneal administration to mice at a dose of 120 mg/kg; Animals protected / Animals tested = 1/8; assay type: functional; outline: as §1
Mus musculus [29] = test: The average latency on the onset of the seizures compared to the controls after 30 min in the strychnine test at a dose of 207 mg/kg; assay type: functional; outline: as §2
Mus musculus [30] = test: The average latency on the onset of the seizures compared to the controls after 3h in the strychnine test at a dose of 207 mg/kg; assay type: functional; outline: as §2
Mus musculus [31] = test: Compound was tested for anticonvulsant activity in maximal electroshock seizure(MES) test after 3 hours upon intraperitoneal administration to mice at a dose of 166 mg/kg; Animals protected / Animals tested = 6/9; assay type: functional; outline: as §1
Mus musculus [32] = test: Compound was tested for anticonvulsant activity in maximal electroshock seizure(MES) test after 30 min upon intraperitoneal administration to mice at a dose of 166 mg/kg; Animals protected / Animals tested = 3/9; assay type: functional; outline: as §1
Mus musculus [33] = test: Percent of the tonic seizures after 30 min in the 3-mercaptopropionic acid test at a dose of 207 mg/kg; assay type: functional; outline: as §3
Mus musculus [34] = test: Percent of the tonic seizures after 3h in the 3-mercaptopropionic acid test at a dose of 207 mg/kg; assay type: functional; outline: as §3
Mus musculus [35] = test: Compound was tested for anticonvulsant activity in maximal electroshock seizure(MES) test after 30 min upon intraperitoneal administration to mice at a dose of 58 mg/kg; Animals protected / Animals tested = 2/10; assay type: functional; outline: as §1
Mus musculus [36] = test: Compound was tested for anticonvulsant activity in maximal electroshock seizure(MES) test after 3 hr upon intraperitoneal administration to mice; assay type: functional; details: ip; outline: as §1
Mus musculus [37] = test: Compound was tested for anticonvulsant activity in maximal electroshock seizure(MES) test after 30 min upon intraperitoneal administration to mice at a dose of 750 mg/kg; assay type: functional; details: ip, 0.5 h; outline: as §1

- Log Ko [3]: 2.64
SMILES: COC(=O)CNC(=O)OCc1ccccc1
- Average latency (Mus musculus [13]): 154%
- Average latency (Mus musculus [14]): 139%
- ED50 (Mus musculus [15]): 16.5 mg/kg
- Protected/tested (Mus musculus [16]): 2

- Log Ko [3]: 3.7
SMILES: O=C(CNC(=O)OCc1ccccc1)NC1CCCCC1
- ED50 (Mus musculus [5]): 33.4 mg/kg
- Protected/tested (Mus musculus [18]): 3

- Log Ko [3]: 4.35
SMILES: O=C(CNC(=O)OCc1ccccc1)OCc1ccccc1
- Protected/tested (Mus musculus [21]): 6
- Protected/tested (Mus musculus [22]): 4

- Log Ko [3]: 2.37
SMILES: COC(=O)CNC(=O)CCc1ccccc1
- Protected/tested (Mus musculus [26]): 3
- Protected/tested (Mus musculus [27]): 4

- Log Ko [3]: 3.49
SMILES: Cc1ccccc1NC(=O)CNC(=O)OCc1ccccc1
- ED50 (Mus musculus [4]): 74.3 mg/kg
- Protected/tested (Mus musculus [28]): 1

- Log Ko [3]: 3.88
SMILES: O=C(CNC(=O)OCc1ccccc1)NCCc1ccccc1
- ED50 (Mus musculus [4]): 16.6 mg/kg
- ED50 (Mus musculus [5]): 8.1 mg/kg

Further lines, the compound ahead of its results:

SMILES: O=C(CNC(=O)OCc1ccccc1)Nc1ccccc1
- Protected/tested (Mus musculus [1]): 3
- Protected/tested (Mus musculus [2]): 4
- Log Ko [3]: 3.49

SMILES: CC(C)NC(=O)CNC(=O)OCc1ccccc1
- ED50 (Mus musculus [4]): 9.5 mg/kg
- ED50 (Mus musculus [5]): 14 mg/kg
- Log Ko [3]: 2.65

SMILES: O=C(O)CNC(=O)OCc1ccccc1
- Average latency (Mus musculus [6]): 150%
- Average latency (Mus musculus [7]): 142%
- ED50 (Mus musculus [4]): 56.5 mg/kg
- Protected/tested (Mus musculus [8]): 2
- Tonic seizures (Mus musculus [9]): 55%
- Tonic seizures (Mus musculus [10]): 33%
- Tonic seizures (Mus musculus [11]): 45%
- Tonic seizures (Mus musculus [12]): 27%

SMILES: CC(C)(C)NC(=O)CNC(=O)OCc1ccccc1
- ED50 (Mus musculus [5]): 39.4 mg/kg
- Protected/tested (Mus musculus [17]): 4
- Log Ko [3]: 3.25

SMILES: CCCCCCCCCCNC(=O)CNC(=O)OCc1ccccc1
- Protected/tested (Mus musculus [19]): 2
- Protected/tested (Mus musculus [20]): 3
- Log Ko [3]: > 5

SMILES: CCCCCCCCCCOC(=O)CNC(=O)OCc1ccccc1
- Protected/tested (Mus musculus [23]): 1
- Protected/tested (Mus musculus [24]): 5
- Log Ko [3]: > 5

SMILES: Cc1ccc(NC(=O)CNC(=O)OCc2ccccc2)cc1
- ED50 (Mus musculus [4]): 27.4 mg/kg
- Protected/tested (Mus musculus [25]): 0
- Log Ko [3]: 3.99

SMILES: NC(=O)CNC(=O)OCc1ccccc1
- ED50 (Mus musculus [4]): 8.3 mg/kg
- ED50 (Mus musculus [5]): 15.2 mg/kg
- Log Ko [3]: 1.52

SMILES: CNC(=O)CNC(=O)OCc1ccccc1
- ED50 (Mus musculus [4]): 7.8 mg/kg
- ED50 (Mus musculus [5]): 13.6 mg/kg
- Log Ko [3]: 2.03

SMILES: O=C(O)CNC(=O)CCc1ccccc1 [HYDROCINNAMOYLGLYCINE]
- Average latency (Mus musculus [29]): 99%
- Average latency (Mus musculus [30]): 96%
- Protected/tested (Mus musculus [31]): 6
- Protected/tested (Mus musculus [32]): 3
- Tonic seizures (Mus musculus [33]): 80%
- Tonic seizures (Mus musculus [34]): 100%

SMILES: CCCCCNCC(N)=O [MILACEMIDE]
- ED50 (Mus musculus [4]): 30.2 mg/kg
- Protected/tested (Mus musculus [35]): 2

SMILES: O=C1NC(=O)C(c2ccccc2)(c2ccccc2)N1 [PHENYTOIN]
- ED50 (Mus musculus [5]): 3.5 mg/kg
- ED50 (Mus musculus [36]): 3 mg/kg

SMILES: CCCC(CCC)C(=O)O [VALPROIC ACID]
- ED50 (Mus musculus [15]): 80.6 mg/kg
- ED50 (Mus musculus [37]): 44.5 mg/kg

SMILES: CCCC(CCC)C(N)=O [VALPROMIDE]
- ED50 (Mus musculus [15]): 11.4 mg/kg
- ED50 (Mus musculus [37]): 14.9 mg/kg

— ChEMBL document CHEMBL1131201, “N-(benzyloxycarbonyl)glycine esters and amides as new anticonvulsants” (J Med Chem, 1998)
